Compound activity: PubChem BioAssay, The Scripps Research Institute Molecular Screening Center
V1R ag counter: activates human V1a receptor in oxytocin agonist counter-screen | AID 2797 | CHO-V1R cells, Fluo-8 calcium fluorescence, agonist mode; 0% DMSO, 100% 3 nM vasopressin | activation, % at 3 µM | actives 0.25% (n = 320,000);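 active = activation above the mean activation of all tested compounds plus 3 SD, per screening run, cut at about 20% in these data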;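 note: signal is peak over basal fluorescence ratio across a 100 second FLIPR read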
Target sequence (P37288 whole entry, looked up): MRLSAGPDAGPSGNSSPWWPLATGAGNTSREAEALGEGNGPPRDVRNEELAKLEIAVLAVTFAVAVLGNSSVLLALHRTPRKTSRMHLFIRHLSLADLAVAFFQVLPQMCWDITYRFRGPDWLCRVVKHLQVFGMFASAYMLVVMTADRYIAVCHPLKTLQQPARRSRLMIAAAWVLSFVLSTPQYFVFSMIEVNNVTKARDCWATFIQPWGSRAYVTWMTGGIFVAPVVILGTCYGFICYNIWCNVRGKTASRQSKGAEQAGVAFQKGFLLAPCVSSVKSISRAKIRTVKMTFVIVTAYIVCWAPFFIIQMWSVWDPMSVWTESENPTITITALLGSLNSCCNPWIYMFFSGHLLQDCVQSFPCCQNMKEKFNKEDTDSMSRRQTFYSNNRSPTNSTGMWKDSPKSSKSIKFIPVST
OX1R antag-1: OX1R (human) antagonism; O43613; OX1R-expressing cells, FRET antagonist read-out; inhibition, % at 6.6 µM; actives 1.8% (n = 330,000); in the data active = inhibition mostly above about 38%, no sharp cut-off; inactive = mostly below about 40%;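 note: 0% = agonist challenge alone and 100% = reference antagonist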
OXTR ag: activates the human oxytocin receptor | CHO-OTR cells, Fluo-8 calcium fluorescence; normalized: DMSO 0%, oxytocin 100% | activation, % at 3 µM | P30559 | actives 0.32% (n = 320,000);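 active = activation above the mean of all tested compounds plus 3 SD, cutoff set per screening run, cut at about 20% in these data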;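 note: peak over basal fluorescence ratio from a 100 s FLIPR kinetic read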
OX1R antag-2: blocks the human orexin 1 receptor; O43613; CHO/OX1R cells, Fluo-8 calcium fluorescence, orexin A; inhibition, % at 5 µM; actives 0.43% (n = 330,000);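 active = inhibition above its plate's threshold, mean inhibition of all tested compounds on the plate plus 3 SD, cut at about 37% in these data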;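 note: 0% = orexin A challenge wells and 100% = SB-334867-A antagonist wells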
CHO parental Ca: counter-screen: ATP calcium response change in parental CHO cells | parental CHO-K1, ATP-induced calcium, Fluo-8 fluorescence | inhibition, % at 5.6 µM | actives 0.63% (n = 330,000);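 active = inhibition above that plate's mean sample inhibition plus 3 SD, cut at about 26% in these data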;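 note: 0% = ATP-challenged DMSO wells and 100% = DMSO wells without ATP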
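material = parental CHO cells | also added = ATP as calcium-mobilizing challenge | dosing = single point at 5.6 µM | detection = intracellular calcium via Fluo-8 no-wash fluorescent dye | read-out = % inhibition | benchmarks = low control ATP plus DMSO, high control DMSO only | repeats = one well per compound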
OXTR potentiator: human OXTR potentiation; P30559; CHO-OTR cells, Fluo-8 calcium fluorescence, potentiator mode; 0% = oxytocin EC15, 100% = EC100; activation, % at 3 µM; actives 0.061% (n = 320,000); AID 2445;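 active = activation above that plate's cutoff, the mean activation of tested compounds plus 3 SD, cut at about 6.6% in these data, passing the limit was not always enough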;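 note: 100% uses oxytocin at 75 nM as the full agonist control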
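Dosing: Single dose, 3.0 µM nominal final compound concentration | Material: Human OTR in CHO cells | Technique: Kinetic Fluo-8 calcium fluorescence | Benchmarks: EC15 oxytocin alone as 0%, 75 nM oxytocin as 100% | Probe or stimulus: Oxytocin at about EC15, sub-maximal agonist stimulus | Incubation: Compound 6 min at room temperature before oxytocin, 100 s read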
The depositor's hits bear a star; . = not tested or not shown. An excerpt weighted towards active compounds, which were near 2.7% of everything screened.

SMILES	V1R ag counter	OX1R antag-1	OXTR ag	OX1R antag-2	CHO parental Ca	OXTR potentiator
CN(C)CCCNS(=O)(=O)c1ccc(-n2nnc3ccccc32)c([N+](=O)[O-])c1	0	68*	0	-25	-20	-4
O=C(Nc1cccc2ncccc12)c1ccc(-c2ccc(Br)cc2)o1	3	10	1	-12	-33	-10
S=c1nc2ccccc2c2nc(-c3ccccc3Cl)[nH]n12	7	57*	0	-6	-7	-13
O=C(NC(=S)N1CCCCC1)c1csc([N+](=O)[O-])c1	0	37*	-1	-16	-1	-14
CCn1nnc2cc(C(=O)Nc3cc(Cl)ccc3C)ccc21	2	3	3	4	-1	-3
CCOc1ccccc1NC(=O)c1nnn(-c2ccc3c(c2)OCCO3)c1N	4	28	4	-5	-1	-9
CC(=O)Cc1nsc(NC(=O)c2ccc(-c3ccc(Cl)c(C(F)(F)F)c3)o2)n1	0	19	0	-7	-1	-1
CSc1ccc(S(=O)(=O)NCC(=O)OCC(=O)NCCc2ccccc2)cc1[N+](=O)[O-]	-1	37*	0	-22	-19	-10
Cc1cc(N/N=C/c2ccc([N+](=O)[O-])o2)nc2ccccc12	7	42*	6	25	-6	-11
COC(=O)Nc1ccc(S(=O)(=O)N2CCC(Cc3ccccc3)CC2)cc1	3	14	4	20	45*	-21
CC1(C)CC(=O)C=C(c2cccc3c2oc2ccccc23)C1	-1	29	-2	-46	-9	-8
COC(=O)Cn1c(O)c(N=NC(=O)CNC(=O)c2ccncc2)c2ccccc21	-1	70*	0	-11	-11	-10
O=C(NCC1CCCO1)c1cc(-c2ccc(F)cc2)no1 (stereo unspecified)	1	18	-1	0	-3	-1
COc1ccc(-c2ccc3c(=O)cc(-c4ccsc4)oc3c2)cn1	1	63*	4	14	-16	1
COc1cccc2oc3cc(C#CC4(O)CCCCC4)ccc3c(=O)c12	-1	47	-1	5	-28	-15
c1csc(-c2nc(-c3ccc(-c4ccon4)s3)no2)c1	0	40*	-1	28	-9	-5
O=C(NCC1CCCN1S(=O)(=O)c1cccs1)c1cccc(Cl)c1 (stereo unspecified)	0	53*	1	-12	-23	-6
O=C(NCCn1cc(SCC(=O)N2CCOCC2)c2ccccc21)c1c(F)cccc1F	2	8	1	-16	-10	0
Cc1cccc(N(Cc2ccccc2)C(=O)c2cccc(S(=O)(=O)N3CC(C)OC(C)C3)c2)c1 (stereo unspecified)	0	23	-1	-39	-23	-9
COC(=O)c1cn(NC(=O)Cc2cccc(OC)c2)c(=O)c2ccccc12	0	72*	0	-21	-23	3
O=C(CN1CCN(c2cccc(Cl)c2)CC1)NC1CCCc2ccccc21 (stereo unspecified)	-1	14	-1	-28	-29	-16
O=S(=O)(c1ccc2c(c1)CCN2)N1CCCC1	0	9	1	-6	-4	-5
O=C(N/N=C/c1ccc(-c2ccc([N+](=O)[O-])cc2)o1)c1cccnc1	-2	30	-1	-16	-28	-5
CCOC(=O)C1(Cc2ccccc2C)CCCN(C(=O)c2ccc(OC)o2)C1 (stereo unspecified)	0	14	-1	-16	-21	-15
